# This is a sample that favours compounds with a hit; in the whole collection about 3.3% have one here.
# E-sel inducer: E-selectin induction on HUVECs. activation, % at 7.58 µM. AID 686992. HUVEC E-selectin immunofluorescence imaging; normalized: neutral wells 0, TNF-alpha wells 100. actives 0.37% (n = 260,000);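 active = mean E-selectin-positive cell signal at least 10% of the positive control, reached in at least 60% of replicates, without over 20% cell loss; inconclusive = no rule given, readout overlaps actives, possibly toxicity-flagged; inactive = the rest, including those meeting only one limit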
# Target sequence (P16581 whole entry, looked up): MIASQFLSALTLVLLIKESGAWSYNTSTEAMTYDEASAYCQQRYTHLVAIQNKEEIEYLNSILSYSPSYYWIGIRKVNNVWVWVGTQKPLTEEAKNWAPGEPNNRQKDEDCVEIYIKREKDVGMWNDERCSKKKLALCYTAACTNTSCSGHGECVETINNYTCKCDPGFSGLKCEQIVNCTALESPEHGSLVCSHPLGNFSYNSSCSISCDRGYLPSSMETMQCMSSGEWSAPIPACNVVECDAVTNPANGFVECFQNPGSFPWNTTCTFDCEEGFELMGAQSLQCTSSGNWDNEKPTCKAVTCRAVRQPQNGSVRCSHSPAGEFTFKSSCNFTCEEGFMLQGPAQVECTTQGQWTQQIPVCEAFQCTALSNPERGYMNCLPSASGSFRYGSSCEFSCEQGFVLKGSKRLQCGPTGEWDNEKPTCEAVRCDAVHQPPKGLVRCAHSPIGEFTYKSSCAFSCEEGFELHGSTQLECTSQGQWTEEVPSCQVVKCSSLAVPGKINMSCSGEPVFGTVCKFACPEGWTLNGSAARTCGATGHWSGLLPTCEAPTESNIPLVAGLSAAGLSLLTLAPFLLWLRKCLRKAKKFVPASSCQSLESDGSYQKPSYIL
#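 Assay system: HUVEC primary endothelial cells. Input: 3,000 HUVEC seeded per well. Doses: one compound dose added by pin transfer. Read-out basis: % PE-positive cells. Benchmarks: TNF-alpha high, DMSO low. Detection: immunofluorescence imaging. Buffer or medium: EGM-2, gelatin.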
# XiGFP reactiv: reactivates the inactive X chromosome in mouse fibroblasts; actives 0.055% (n = 360,000); XiGFP mouse fibroblasts, % GFP-positive cells imaging, 3 d; cells co-treated with 5-aza-dC sensitizer; scaled so ellipticine positive control = 100%; activation, % at 7.58 µM;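 active = mean normalized replicate activation at least 10% and every replicate at or above 10%; inconclusive = only one of the two criteria met; inactive = mean below 10% and not all replicates reach 10%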
#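 System: SV40-immortalized XiGFP fibroblast cells, line 68-5-11 / Incubation: 3-day compound exposure, then 15 min fixation at room temperature / Compound: single concentration per compound, delivered by pin transfer / Buffer or medium: DMEM plus 5-aza-dC sensitizer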
# FGF22 binding: shifts melting point of recombinant human FGF22. AID 651658. activity (Tm shift, normalised), % at 9.99 µM. Q9HCT0. recombinant FGF22 thermal shift, SYPRO orange fluorescence; percent of sucrose octasulfate shift, DMSO zero. actives 1.5% (n = 340,000);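 active = mean Tm shift, scaled 0 neutral to 100 positive control, at about 1.3% or above, every replicate too, limit read from the data; inconclusive = no clear call, values can overlap the other calls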
# C2C12 statin: suppressors of simvastatin-induced myotoxicity in C2C12 myotubes. AID 602340. ATP luminescence, 48 h; scaled: DMSO 0, geranylgeraniol control 100. actives 0.78% (n = 330,000). rescue of ATP level, % at 7.49 µM;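 active = mean ATP rescue above about 67%, or every replicate alone reaching that limit, limit read from the data, passing the limit was not always enough; inconclusive = no clear call, values can overlap the other calls; inactive = mean under the limit and some replicate under it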;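 note: myotubes were challenged with 10 µM simvastatin during compound exposure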
# DENV2 CPE rescue: inhibitors of DENV2 cytopathic effect; DENV2-infected cells, cytopathic effect rescue, plate reader; CPE inhibition, % at 9.99 µM; AID 651640; actives 1.7% (n = 350,000); in the data active = CPE inhibition above about 20%, passing the limit was not always enough; inconclusive = no clear call, values can overlap the other calls; tested in BHK-21 cells
# PglD DTNB: PglD (C. jejuni) enzyme inhibition; purified PglD enzyme, DTNB colorimetric CoA detection; inhibition, % at 12.5 µM; actives 0.098% (n = 360,000); AID 602405; in the data active = inhibition above about 16%, passing the limit was not always enough; inconclusive = no clear call, values can overlap the other calls
# Numbers stand for hits; - = inactive; ? = inconclusive; . = no result shown.
SMILES,E-sel inducer,XiGFP reactiv,FGF22 binding,C2C12 statin,DENV2 CPE rescue,PglD DTNB
CC1(C(=O)NCc2cc(F)cc(C(F)(F)F)c2)C=CC2(CCCCC2)N1C(=O)c1ccccc1 (stereo not given),-,-,-,-,100.1,-
CO[C@@H]1CN(C)C(=O)c2ccc(NS(=O)(=O)c3cn(C)cn3)cc2OC[C@@H](C)N(CC2CC2)C[C@H]1C,-,-,-,-,21.4,-
CN(C)C(=O)c1ccc(-c2ccc(C3[C@H]4CNC[C@@H]3N4C(=O)NC3CCCC3)cc2)cc1 (stereo not given in full),-,-,.,.,71.5,.
CCCCCCn1c(=O)n2n(c1=O)C[C@]1(OC(=O)Nc3c(C)noc3C)CN(S(=O)(=O)c3ccc(C)cc3)C[C@]1(O)C2,-,-,43,-,-,-
C[C@@H]1CN([C@H](C)CO)C(=O)Cc2cc(NS(=O)(=O)c3ccc(Cl)cc3)ccc2O[C@H]1CN(C)Cc1ccccc1,-,-,-,96,-,-
O=C(CC1CC1)N1CC2(C1)[C@H](c1ccccc1)[C@@H](CO)N2CC1CCOCC1,-,-,-,.,-,.
O=C(C[C@H]1CC[C@@H](NS(=O)(=O)c2ccccc2)[C@H](CO)O1)N1CCN(c2ccccc2)CC1,-,-,.,.,-,.
CCCC(=O)Nc1ccc2c(c1)OC[C@H](C)N(C(=O)CN(C)C)C[C@@H](C)[C@H](OC)CN(C)C2=O,-,-,-,-,-,-
C[C@@H]1CCCCO[C@H](CN(C)Cc2ccc(C(=O)O)cc2)[C@H](C)CN([C@@H](C)CO)C(=O)c2cc(NC(=O)c3ccncc3)ccc2O1,-,-,-,.,32,-
CN1C(=O)c2cc(NC(=O)Nc3ccccc3)ccc2OC[C@@H]2O[C@@H](CC(=O)O)CC[C@@H]21,-,-,-,-,56.6,-
C[C@@H]1CN([C@@H](C)CO)C(=O)c2cc(-c3cccnc3)cnc2O[C@@H]1CN(C)C(=O)c1ccccc1F,-,-,-,-,45.9,-
COc1ccc2c3c(n(C)c2c1)[C@@H](CO)N(CC1CC1)CC31CN(C(=O)CC2CC2)C1,-,-,-,.,21,.
CC(C)c1cn(CC[C@@H]2CC[C@@H](NS(=O)(=O)c3ccccc3)[C@H](CO)O2)nn1,-,-,-,-,-,-
O=C(O)c1ccc(CNC(=O)C2CCCN2C(=O)OCc2ccccc2)cc1 (stereo not given),-,-,-,-,25,-
CC(C)CN(C[C@@H]1N[C@@H](CO)[C@@H]1c1ccccc1)C(=O)CN(C)C,-,-,-,-,40,-
CCC(=O)N1CC[C@@H]2[C@H]1c1cc(-c3cccc(C#N)c3)ccc1N[C@@H]2CO,-,-,-,-,-,-
Cc1ccc(Cc2c(-c3cccc(Br)c3)nc3c4ccccc4ccn23)cc1,-,-,-,.,38.9,.
CN1C(=O)c2cc(NC(=O)c3ccc4c(c3)OCO4)ccc2OC[C@@H]2O[C@@H](CC(=O)O)CC[C@H]21,-,-,-,-,-,-
CC1CC(C)CN(C(=O)COC(=O)Cc2ccc(Br)cc2)C1 (stereo not given),.,-,-,-,-,-
CCNc1nc(NC(C)(C)C)nc(Oc2ccc(=O)n(-c3ccccc3)n2)n1,43,-,-,-,-,.
C[C@@H]1CN([C@@H](C)CO)C(=O)c2cc(NC(=O)c3ccccc3)ccc2O[C@@H](C)CCCCO[C@H]1CN(C)S(=O)(=O)c1cccs1,-,-,-,.,-,-
O=[N+]([O-])c1ccc(/C=N/N2CCCCC2)cc1,-,-,-,-,33.2,-
Cc1ccc(S(=O)(=O)Nc2ccc3c(c2)CC(=O)N([C@@H](C)CO)C[C@@H](C)[C@H](CN(C)C(=O)NC2CCCCC2)O3)cc1,-,-,-,-,-,-
CC1(C(=O)NS(=O)(=O)c2ccccc2)CCN1C(=O)Cc1cccc2ccccc12 (stereo not given),-,-,-,-,-,-
O=C(O)C1=CC[C@@H](c2ccc(Cl)cc2)N(S(=O)(=O)c2ccc(Cl)cc2)[C@H]1c1ccc(F)cc1,.,-,-,-,-,-
SMILES,E-sel inducer,XiGFP reactiv,FGF22 binding,C2C12 statin,DENV2 CPE rescue,PglD DTNB
C[C@H](CO)N1C[C@H](C)[C@@H](CN(C)Cc2ccc(Oc3ccccc3)cc2)Oc2ccc(NC(=O)Cn3cnnn3)cc2CC1=O,-,-,-,?,105,-
CC(C)Nc1nc(-c2ccccc2CO)c2sccc2n1,-,-,43.3,-,-,-
O=C(N[C@@H]1CC[C@@H](CCNS(=O)(=O)c2ccccc2)O[C@@H]1CO)c1cccc(F)c1,-,-,-,-,-,-
CN1[C@@H]2c3ccc(/C=C/c4ccccc4)c(=O)n3C[C@@H]2[C@@H](CO)[C@@H]1C(=O)N1CCCCC1,-,-,-,-,-,-
CCCC(=O)N1CC2(CCN(C)CC2)c2c(n(C)c3cc(OC)ccc23)[C@@H]1CO,-,-,.,.,64,.
C[C@@H]1CN([C@@H](C)CO)C(=O)Cc2cc(NC(=O)CCN3CCOCC3)ccc2O[C@H]1CN(C)Cc1ccncc1,-,-,-,-,-,-
CN(NC(=O)c1ccco1)c1nc2ccccc2nc1C(F)(F)F,.,-,43,-,-,.
COc1ccc(S(=O)(=O)N2CCCCC2c2cc(C(=O)Nc3ccccc3)no2)cc1 (stereo not given),-,-,-,-,32.9,-
C[C@@H]1CN([C@H](C)CO)C(=O)c2cc(NC(=O)C3CC3)ccc2O[C@@H]1CN(C)Cc1ccc(-c2ccccc2)cc1,-,-,-,-,-,-

# Source: PubChem BioAssay
